Compound activity: PubChem, several laboratories
RGS4 inh: RGS4 inhibitors, primary screen, cell-based, HEK293 M3R inducible RGS4, calcium flux; Regulator of G-protein signaling 4 (Homo sapiens), P49798; Fluo-4 calcium flux; hits give high values; triggered by carbachol at its EC20; B-score at 10 µM; 310,000 tested, 0.45% active;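 active = B-score, a plate-corrected calcium signal, over three deviations above library mean, with baseline fluorescence within five deviations of library mean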;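 note: RGS4 expression induced by doxycycline in cells with stable M3 receptor; B-score is computed from the integrated fluorescence ratio over baseline after carbachol; higher B-score means a larger calcium signal and so more RGS4 inhibition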
KCC2 mod: KCC2 cotransporter modulators, thallium flux, primary screen, cell-based, HEK293 KCC2, FluoZin-2 fluorescence, MLSMR | 190,000 tested, 2.2% active | KCC2 cells, thallium flux FluoZin-2 fluorescence | B-score of Tl+ flux slope (higher = more flux/activation; lower = inhibition) at 10 µM | Solute carrier family 12 member 5 (Homo sapiens), Q9H2X9;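 active = thallium flux slope and its plate-corrected score both differing from the plate sample mean at a set confidence after two filtering rounds, in either direction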;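 note: slope of fluorescence scaled to starting intensity during 10 to 20 s after thallium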
Target sequence (Q9H2X9 whole entry, looked up): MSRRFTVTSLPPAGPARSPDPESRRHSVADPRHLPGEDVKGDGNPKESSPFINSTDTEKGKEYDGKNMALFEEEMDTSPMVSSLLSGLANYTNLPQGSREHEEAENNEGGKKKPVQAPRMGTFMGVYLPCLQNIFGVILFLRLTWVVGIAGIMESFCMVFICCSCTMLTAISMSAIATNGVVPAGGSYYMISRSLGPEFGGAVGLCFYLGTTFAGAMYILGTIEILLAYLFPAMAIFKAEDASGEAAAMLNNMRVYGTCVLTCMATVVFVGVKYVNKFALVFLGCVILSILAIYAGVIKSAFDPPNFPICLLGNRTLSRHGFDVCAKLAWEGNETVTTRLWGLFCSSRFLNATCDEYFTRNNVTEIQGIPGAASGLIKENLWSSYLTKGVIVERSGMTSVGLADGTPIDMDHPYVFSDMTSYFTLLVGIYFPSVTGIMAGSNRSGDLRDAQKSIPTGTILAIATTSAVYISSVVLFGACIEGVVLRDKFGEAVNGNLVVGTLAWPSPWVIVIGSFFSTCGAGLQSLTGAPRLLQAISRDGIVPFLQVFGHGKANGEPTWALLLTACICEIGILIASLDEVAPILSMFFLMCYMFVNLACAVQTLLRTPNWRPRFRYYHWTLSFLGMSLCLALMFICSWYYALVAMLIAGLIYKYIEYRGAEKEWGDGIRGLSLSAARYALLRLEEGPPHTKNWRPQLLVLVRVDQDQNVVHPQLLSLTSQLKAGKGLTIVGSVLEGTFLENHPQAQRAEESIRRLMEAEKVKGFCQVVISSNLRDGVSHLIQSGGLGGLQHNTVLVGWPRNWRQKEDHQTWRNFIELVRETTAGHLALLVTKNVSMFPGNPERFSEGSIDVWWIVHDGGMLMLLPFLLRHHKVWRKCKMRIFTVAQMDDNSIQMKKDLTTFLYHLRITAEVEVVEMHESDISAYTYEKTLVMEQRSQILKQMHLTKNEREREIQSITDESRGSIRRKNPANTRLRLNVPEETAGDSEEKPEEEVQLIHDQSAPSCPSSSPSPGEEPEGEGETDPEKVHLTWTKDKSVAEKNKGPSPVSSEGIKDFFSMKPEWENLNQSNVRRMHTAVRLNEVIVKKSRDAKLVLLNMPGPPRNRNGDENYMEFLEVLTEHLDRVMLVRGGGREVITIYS
MrgX1 antag: antagonists of human MrgX1 receptor, primary screen, HEK293 cells, Fluo-4 calcium flux; Mas-related G-protein coupled receptor member X1 (Homo sapiens), Q96LB2; BAM8-22 antagonism; hits give low values; B-score at 10 µM; 310,000 tested, 1.3% active; AID 588676, 2011;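 active = calcium-response B-score plate-corrected more than 3 library SD below zero, starting fluorescence within 5 deviations, no agonist response on first addition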;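 note: peak minus trough fluorescence over baseline after final BAM8-22 challenge near maximal dose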
MrgX1 ag: agonists of human MrgX1 receptor, primary screen, HEK293 cells, Fluo-4 calcium flux; B-score at 10 µM; 310,000 tested, 0.44% active; Fluo-4 calcium fluorescence, agonist mode; hits give high values; AID 588627, 2011;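 active = calcium response B-score plate-corrected fluorescence ratio at least 3 library SD, with starting fluorescence B-score inside 5 SD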
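Assay system: MrgX1-expressing HEK293 cells / Amount: fifteen thousand cells per well / Doses: test compound in the initial addition of three / Timing: cells plated overnight, dye loaded 0.5 h 37 °C, 0.5 h room temperature / Technique: kinetic calcium dye fluorescence, Fluo-4 NW / Control set: positive and negative controls per plate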
MrgX1 allo act: positive allosteric modulators of MrgX1, primary screen, HEK293 cells, Fluo-4 calcium flux | FDSS; hits give high values | 310,000 tested, 0.63% active | B-score at 10 µM;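 active = plate-corrected calcium response at least 3 library SD above typical, normal starting fluorescence, not activating the receptor alone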;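 note: compound read alongside a low EC10 to EC30 dose of BAM8-22 agonist; peak minus trough fluorescence over baseline measured at the second addition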
RGS4 pot: RGS4 potentiators or activators, primary screen, cell-based, HEK293 M3R inducible RGS4, calcium flux; carbachol calcium flux Fluo4; hits give low values; B-score at 10 µM; 310,000 tested, 0.92% active;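 active = B-score of the integrated calcium signal more than 4 SD below the library mean, with starting fluorescence not abnormally high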;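 note: negative B-score means reduced calcium response which marks RGS4 activation or potentiation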
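Material: M3R-expressing HEK293 line, RGS4 induced by doxycycline | Schedule: Overnight RGS4 induction, 30 min dye load 37 °C, 20 min compound RT | Measured by: Fluo4 fluorescence kinetic imaging of calcium | Read-out: Integrated calcium ratio converted to B score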
MrgX1 PAM conf: MrgX1 positive allosteric modulators, duplicate retest, confirmation, HEK293 cells, Fluo-4 calcium flux | activation (ratio percentage), % at 10 µM | shares compounds with MrgX1 allo act | Fluo-4 calcium fluorescence, FDSS | AID 602413, 2012 | 1,200 tested, 13% active;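 active = ratio at least 3 SD above the weak peptide control, stable starting fluorescence, no direct agonism earlier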;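 note: compound followed by low BAM8-22 agonist challenge near EC20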
HEK293 Ca flux: nonspecific calcium signal in parental HEK293, confirmation, counter-screen for MrgX1 antagonist project, parental HEK293 cells, Fluo-4 calcium flux. shares compounds with MrgX1 antag. Fluo-4 calcium fluorescence, FDSS. fluorescence ratio F(max-min)/F0 at 10 µM. 4,000 tested, 2% active. AID 624111, 2012;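 active = duplicate-averaged calcium fluorescence ratio at least three times the standard deviation of buffer wells, a nonspecific response in parental cells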
HEK293 Ca counter: calcium response in parental HEK293 cells, primary screen, counter-screen for MrgX1 allosteric activator project, cell-based, Fluo-4 calcium flux, duplicate | shares compounds with MrgX1 antag | Fluo-4 fluorescence ratio; hits give high values | AID 624114, 2012 | fluorescence ratio F(max-min)/F0 at 10 µM | 4,000 tested, 0.4% active;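 active = calcium fluorescence ratio, averaged over duplicates, at least 3 SD of the buffer-well ratio, meaning a nonspecific response in receptor-free cells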;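 note: untransfected parental HEK293 lacking MrgX1 used as counterscreen for MrgX1 allosteric activators; fluorescence change taken during the second addition on a kinetic imager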
HEK293 Ca cntr2: calcium response in parental HEK293 cells, primary screen, counter-screen for MrgX1 agonist project, cell-based, Fluo-4 calcium flux, duplicate, agonist mode | fluorescence ratio F(max-min)/F0 at 10 µM | AID 624115, 2012 | shares compounds with MrgX1 antag | 4,000 tested, 8.7% active | Fluo-4 calcium fluorescence (FDSS); hits give high values;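 active = calcium fluorescence ratio at least three times the spread of buffer wells, meaning a non-specific response in parental cells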
Active calls of the source: *; i = inactive; . = no result shown. The list is not random: actives were taken first. Their share in the collection is about 4.7%.

SMILES	RGS4 inh	KCC2 mod	MrgX1 antag	MrgX1 ag	MrgX1 allo act	RGS4 pot	MrgX1 PAM conf	HEK293 Ca flux	HEK293 Ca counter	HEK293 Ca cntr2
CC(=O)Cc1nsc(NC(=O)c2ccc(Br)o2)n1	i	-0.078	i	i	7.4*	i	i	i	i	i
COc1ccccc1NC(=O)C(=O)NCCC1CCCCN1S(=O)(=O)c1ccc(F)cc1 (centres undefined)	i	.	i	i	i	i	.	.	.	.
CC(=O)c1sc(N2CCOCC2)nc1-c1ccccc1	i	-0.25	i	i	12*	i	i	i	i	i
O=C(O)CN1CCCCC1	i	.	i	i	9.7*	i	i	i	i	i
O=C(NCCCO)c1nnc(Cc2c(F)cccc2Cl)o1	i	.	i	i	i	i	.	.	.	.
CC(C)(C)c1ccc(O)c(/C=N\O)c1	i	.	i	i	38*	i	i	i	i	i
O=C(NCCCN1CCCC1=O)c1cccc(S(=O)(=O)N2CCN(c3ccc(F)cc3)CC2)c1	i	.	i	i	i	i	.	.	.	.
O=C(Cn1nnc2ccccc21)NCc1ccccc1	i	0.79	i	i	7.2*	i	i	i	i	i
CCCn1ncc(CN2CCC(n3nccc3NC(=O)c3ccccc3Cl)CC2)c1C	i	.	i	i	i	i	.	.	.	.
O=C(NCCCn1ccnc1)c1ccc(Br)s1	i	.	i	i	i	i	.	.	.	.
CCN(CC(=O)NCc1ccc(Cl)cc1)C(=O)c1cc(OC)cc(OC)c1	i	.	i	i	i	i	.	.	.	.
CC1CCCN(S(=O)(=O)c2ccc(C(=O)Nc3nnc(-c4ccccc4Cl)o3)cc2)C1 (centres undefined)	i	21*	i	i	8.7*	i	i	i	i	i
COC(=O)c1ccccc1NC(=S)NC(=O)C1CCCCC1	i	0.78	i	i	7.5*	i	i	i	i	i
COc1ccc(OCC(=O)NNC(=S)NC(=O)C2CC2)cc1	i	.	i	i	i	i	.	.	.	.
O=C(O)c1cn(Cc2ccccc2)c2ccc(Cl)cc2c1=O	i	.	i	i	i	i	.	.	.	.
Nc1c2c(nc3ccc(Br)cc13)N(Cc1ccccc1)CC2	i	0.47	i	i	8.3*	i	i	i	i	i
O=C(COc1ccccc1)N1c2ccccc2Sc2ccccc21	i	0.5	i	i	i	i	.	.	.	.
Cc1ccc(S(=O)(=O)N2CCOCC2)cc1NC(=O)COC(=O)c1cc(=O)[nH]c2ccccc12	i	0.29	i	i	9.8*	i	i	i	i	i
CCN1CCN(Cc2nc3c(c(=O)n(C)c(=O)n3C)n2CCc2ccccc2)CC1	.	0.51	.	.	.	.	.	.	.	.
COCc1cc(Sc2ccc(Cl)cc2)nc(-c2ccccc2)n1	i	0.63	i	i	14*	i	i	i	i	i
N#Cc1nc(-c2ccc(F)cc2)oc1NCc1ccccc1	i	0.36	i	i	i	i	.	.	.	.
COc1ccc(C2SCC(=O)N2Cc2ccccc2)cc1 (centres undefined)	i	.	i	i	i	i	.	.	.	.
COc1ccc2[nH]c(=O)c(CN(Cc3cccnc3)Cc3nnnn3CC3CCCO3)cc2c1 (centres undefined)	i	-0.62	i	i	26*	i	i	i	i	i
CCOc1cc(C)c(Cl)cc1S(=O)(=O)N(CC)CC	i	-0.75	i	i	7.5*	i	i	i	i	i
O=C(OCCN1C(=O)c2ccccc2C1=O)c1cc(S(=O)(=O)N2CCOCC2)ccc1F	i	0.022	i	i	6.8*	i	i	i	i	i
SMILES	RGS4 inh	KCC2 mod	MrgX1 antag	MrgX1 ag	MrgX1 allo act	RGS4 pot	MrgX1 PAM conf	HEK293 Ca flux	HEK293 Ca counter	HEK293 Ca cntr2
CCOc1ccccc1NC(=O)C1C2CCC(O2)C1C(=O)O (centres undefined)	i	.	i	i	i	i	.	.	.	.
CN(C)CCCOc1ccc2c(c1)Sc1ccccc1CC2=O	i	-1.4	i	i	8.5*	i	i	i	i	i
CCCc1c(C(=O)N/N=C/c2ccccc2C(F)(F)F)nnn1-c1nonc1N	i	.	i	i	i	i	.	.	.	.
CC(Oc1ccccc1)C(=O)Nc1cc(Cl)ccc1-n1cncn1 (centres undefined)	i	.	i	i	i	i	.	.	.	.
COc1ccc2[nH]c(=O)c(CN(Cc3nnnn3Cc3ccco3)C3CCCCC3)cc2c1	i	.	i	i	9.3*	i	i	i	i	i
O=C(NCc1c[nH]c2ccccc12)c1ccccc1	i	.	i	i	i	i	.	.	.	.
NC(=O)c1ccsc1NC(=O)COC(=O)Cc1c[nH]c2ccccc12	i	.	i	i	8.9*	i	27%*	i	i	i
CC1CN(c2nc3ccccc3cc2-c2ccccc2)CC(C)O1 (centres undefined)	i	-0.71	i	i	17*	i	i	i	i	i
